# Source: ChEMBL document CHEMBL5303300, “EUbOPEN Chemogenomics Library - Multiplex” (2023)
# “And” between values parts separate entries of the source, which are not always exact repeats. Equal values may be shown once.
# Test system: U2OS
# Assay: Multiplex assay against U2OS
# Type: toxicity, cell-based
# Details: human, number of replicates 2
# In short: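 Imaging took place on a CQ1 microscope at 37°C and 5% CO2 once compound had been added to live cells stained at seeding with Hoechst33342, BioTracker Green Microtubule Cytoskeleton Dye, MitoTracker Red and Annexin V Alexa Fluor 680. CellPathfinder machine-learning gating classed cells as Hoechst high-intensity objects or normal cells, classed normal cells as having healthy, pyknosed or fragmented nuclei, and classed pyknosed cells as mitotic or apoptotic. Tubulin, mitochondrial-mass and membrane-permeability phenotypes are per cents of the healthy-nucleus cells.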
# [1] = 12 h, 1 µM, compound concentration 1 uM
# [2] = 12 h, 10 µM, compound concentration 10 uM
# [3] = 24 h, 1 µM, compound concentration 1 uM
# [4] = 24 h, 10 µM, compound concentration 10 uM
# [5] = 48 h, 1 µM, compound concentration 1 uM
# [6] = 48 h, 10 µM, compound concentration 10 uM
# [7] = 12 h, 0 µM, compound concentration 0 uM
# [8] = 24 h, 0 µM, compound concentration 0 uM
# [9] = 48 h, 0 µM, compound concentration 0 uM
structure (smiles),measurement,setting,value
CC(C)(C)c1cnc(CSc2cnc(NC(=O)C3CCNCC3)s2)o1 [BMS-387032],Population Apoptotic (%),[1],83% and 88%
same,Population Healthy Nuclei (%),[1],60% and 73%
same,Population Hoechst High Intensity Objects (%),[1],1% and 0%
same,Population Membrane Permeable-Phenotype (%),[1],8% and 3%
same,Population Mitochondria Different-Phenotype (%),[1],2% and 4%
same,Population Mitotic Cells (%),[1],16% and 12%
same,Population Normal (%),[1],98% and 100%
same,Population Pyknosed Nuclei (%),[1],10% and 19%
same,Population Tubulin-Different-Phenotype (%),[1],80% and 82%
same,Total Cell Count,[1],61 and 128
same,Population Apoptotic (%),[2],85% and 65%
same,Population Healthy Nuclei (%),[2],32% and 71%
same,Population Hoechst High Intensity Objects (%),[2],0% and 1%
same,Population Mitochondria Different-Phenotype (%),[2],7% and 11%
same,Population Mitotic Cells (%),[2],14% and 35%
same,Population Normal (%),[2],100% and 98%
same,Population Pyknosed Nuclei (%),[2],17% and 22%
same,Population Apoptotic (%),[3],66% and 94%
same,Population Fragmented Nuclei (%),[3],22% and 9%
same,Population Healthy Nuclei (%),[3],62% and 69%
same,Population Hoechst High Intensity Objects (%),[3],1% and 0%
same,Population Membrane Permeable-Phenotype (%),[3],8% and 1%
same,Population Mitochondria Different-Phenotype (%),[3],5%
same,Population Normal (%),[3],98% and 100%
same,Population Pyknosed Nuclei (%),[3],15% and 21%
same,Population Tubulin-Different-Phenotype (%),[3],75% and 77%
same,Total Cell Count,[3],60 and 163
same,Population Apoptotic (%),[4],87% and 78%
same,Population Healthy Nuclei (%),[4],32% and 41%
same,Population Hoechst High Intensity Objects (%),[4],0%
same,Population Mitochondria Different-Phenotype (%),[4],21% and 25%
same,Population Mitotic Cells (%),[4],12% and 21%
same,Population Normal (%),[4],100% and 99%
same,Population Pyknosed Nuclei (%),[4],18% and 46%
same,Population Tubulin-Different-Phenotype (%),[4],57% and 52%
same,Population Apoptotic (%),[5],68% and 93%
same,Population Fragmented Nuclei (%),[5],23% and 8%
same,Population Healthy Nuclei (%),[5],55% and 66%
same,Population Hoechst High Intensity Objects (%),[5],0%
same,Population Mitochondria Different-Phenotype (%),[5],6% and 5%
same,Population Normal (%),[5],100%
same,Population Pyknosed Nuclei (%),[5],21% and 25%
same,Population Tubulin-Different-Phenotype (%),[5],89% and 80%
same,Total Cell Count,[5],89 and 235
same,Population Apoptotic (%),[6],84% and 94%
same,Population Healthy Nuclei (%),[6],21% and 9%
same,Population Hoechst High Intensity Objects (%),[6],0% and 4%
same,Population Membrane Permeable-Phenotype (%),[6],80% and 41%
same,Population Mitochondria Different-Phenotype (%),[6],40% and 52%
same,Population Mitotic Cells (%),[6],15% and 5%
same,Population Normal (%),[6],100% and 95%
same,Population Pyknosed Nuclei (%),[6],27% and 75%
same,Population Tubulin-Different-Phenotype (%),[6],50% and 76%
O=C1NC(=NCc2cccs2)SC1=Cc1ccc2ncccc2c1,Population Apoptotic (%),[1],100% and 60%
same,Population Healthy Nuclei (%),[1],68% and 89%
same,Population Hoechst High Intensity Objects (%),[1],0%
same,Population Membrane Permeable-Phenotype (%),[1],0% and 1%
same,Population Mitochondria Different-Phenotype (%),[1],0% and 1%
same,Population Normal (%),[1],100%
same,Population Pyknosed Nuclei (%),[1],9% and 6%
same,Population Tubulin-Different-Phenotype (%),[1],59% and 88%
same,Population Apoptotic (%),[2],71% and 81%
same,Population Healthy Nuclei (%),[2],57% and 85%
same,Population Hoechst High Intensity Objects (%),[2],0%
same,Population Membrane Permeable-Phenotype (%),[2],5% and 7%
same,Population Mitochondria Different-Phenotype (%),[2],0% and 4%
same,Population Mitotic Cells (%),[2],28% and 18%
same,Population Normal (%),[2],100%
same,Population Pyknosed Nuclei (%),[2],21% and 8%
same,Population Tubulin-Different-Phenotype (%),[2],31% and 33%
same,Population Apoptotic (%),[3],63% and 61%
same,Population Fragmented Nuclei (%),[3],11% and 4%
same,Population Healthy Nuclei (%),[3],66% and 89%
same,Population Hoechst High Intensity Objects (%),[3],0%
same,Population Membrane Permeable-Phenotype (%),[3],5% and 0%
same,Population Mitochondria Different-Phenotype (%),[3],0%
same,Population Mitotic Cells (%),[3],36% and 38%
same,Population Normal (%),[3],100%
same,Population Tubulin-Different-Phenotype (%),[3],67% and 82%
same,Population Apoptotic (%),[4],100% and 75%
same,Population Healthy Nuclei (%),[4],56% and 79%
same,Population Hoechst High Intensity Objects (%),[4],0%
same,Population Membrane Permeable-Phenotype (%),[4],0% and 3%
same,Population Mitochondria Different-Phenotype (%),[4],0% and 4%
same,Population Mitotic Cells (%),[4],0% and 25%
same,Population Normal (%),[4],100%
same,Population Pyknosed Nuclei (%),[4],26% and 15%
same,Population Tubulin-Different-Phenotype (%),[4],26% and 41%
same,Population Apoptotic (%),[5],92% and 73%
same,Population Healthy Nuclei (%),[5],57% and 88%
same,Population Hoechst High Intensity Objects (%),[5],0%
same,Population Membrane Permeable-Phenotype (%),[5],4% and 2%
same,Population Mitochondria Different-Phenotype (%),[5],0%
same,Population Normal (%),[5],100%
same,Population Tubulin-Different-Phenotype (%),[5],70% and 90%
same,Population Apoptotic (%),[6],84%
same,Population Fragmented Nuclei (%),[6],17% and 12%
same,Population Healthy Nuclei (%),[6],36% and 60%
same,Population Hoechst High Intensity Objects (%),[6],2% and 0%
same,Population Membrane Permeable-Phenotype (%),[6],6% and 4%
same,Population Mitotic Cells (%),[6],15%
same,Population Normal (%),[6],97% and 100%
same,Population Pyknosed Nuclei (%),[6],46% and 26%
same,Population Tubulin-Different-Phenotype (%),[6],60% and 55%
O=C1NC(=O)C(c2ccccc2[N+](=O)[O-])=C1Nc1ccc(O)c(Cl)c1,Population Apoptotic (%),[1],100% and 38%
same,Population Fragmented Nuclei (%),[1],12% and 5%
same,Population Healthy Nuclei (%),[1],80% and 83%
same,Population Hoechst High Intensity Objects (%),[1],0%
same,Population Membrane Permeable-Phenotype (%),[1],0% and 1%
same,Population Mitochondria Different-Phenotype (%),[1],0%
same,Population Normal (%),[1],100%
same,Population Pyknosed Nuclei (%),[1],8% and 10%
same,Population Tubulin-Different-Phenotype (%),[1],85% and 90%
same,Population Apoptotic (%),[2],80% and 37%
same,Population Fragmented Nuclei (%),[2],9% and 5%
same,Population Healthy Nuclei (%),[2],68% and 83%
same,Population Hoechst High Intensity Objects (%),[2],0% and 3%
same,Population Membrane Permeable-Phenotype (%),[2],6% and 3%
same,Population Mitochondria Different-Phenotype (%),[2],6% and 0%
same,Population Normal (%),[2],100% and 96%
same,Population Pyknosed Nuclei (%),[2],22% and 10%
same,Population Tubulin-Different-Phenotype (%),[2],73% and 92%
same,Total Cell Count,[2],22
same,Population Apoptotic (%),[3],40% and 37%
same,Population Healthy Nuclei (%),[3],67% and 86%
same,Population Hoechst High Intensity Objects (%),[3],0%
same,Population Membrane Permeable-Phenotype (%),[3],4% and 2%
same,Population Mitochondria Different-Phenotype (%),[3],0%
same,Population Mitotic Cells (%),[3],60% and 62%
same,Population Normal (%),[3],100%
same,Population Pyknosed Nuclei (%),[3],14% and 10%
same,Population Tubulin-Different-Phenotype (%),[3],73% and 92%
same,Population Apoptotic (%),[4],66% and 31%
same,Population Fragmented Nuclei (%),[4],8% and 5%
same,Population Healthy Nuclei (%),[4],73% and 84%
same,Population Hoechst High Intensity Objects (%),[4],0%
same,Population Membrane Permeable-Phenotype (%),[4],4% and 1%
same,Population Mitochondria Different-Phenotype (%),[4],4% and 0%
same,Population Mitotic Cells (%),[4],33% and 68%
same,Population Normal (%),[4],100% and 99%
same,Population Pyknosed Nuclei (%),[4],17% and 10%
same,Population Tubulin-Different-Phenotype (%),[4],84% and 95%
same,Population Apoptotic (%),[5],71% and 55%
same,Population Fragmented Nuclei (%),[5],9% and 3%
same,Population Healthy Nuclei (%),[5],80% and 90%
same,Population Hoechst High Intensity Objects (%),[5],0%
same,Population Membrane Permeable-Phenotype (%),[5],1%
same,Population Mitochondria Different-Phenotype (%),[5],0%
same,Population Mitotic Cells (%),[5],28% and 44%
same,Population Normal (%),[5],100%
same,Population Pyknosed Nuclei (%),[5],10% and 5%
same,Population Tubulin-Different-Phenotype (%),[5],86% and 93%
same,Population Apoptotic (%),[6],22% and 31%
same,Population Fragmented Nuclei (%),[6],5% and 7%
same,Population Healthy Nuclei (%),[6],77% and 85%
same,Population Hoechst High Intensity Objects (%),[6],0% and 2%
same,Population Membrane Permeable-Phenotype (%),[6],2% and 0%
same,Population Mitochondria Different-Phenotype (%),[6],2% and 0%
same,Population Mitotic Cells (%),[6],77% and 68%
same,Population Normal (%),[6],100% and 97%
same,Population Pyknosed Nuclei (%),[6],16% and 7%
same,Population Tubulin-Different-Phenotype (%),[6],92% and 98%
COc1cc(C(N)=O)ccc1Nc1ncc2c(n1)N(CCC(C)C)[C@H](C)C(=O)N2C,Population Apoptotic (%),[7],42% and 75%
same,Population Healthy Nuclei (%),[7],45% and 69%
same,Population Hoechst High Intensity Objects (%),[7],0%
same,Population Membrane Permeable-Phenotype (%),[7],31% and 42%
same,Population Mitochondria Different-Phenotype (%),[7],15% and 27%
same,Population Mitotic Cells (%),[7],57% and 24%
same,Population Normal (%),[7],100%
same,Population Pyknosed Nuclei (%),[7],16% and 18%
same,Population Tubulin-Different-Phenotype (%),[7],78% and 56%
same,Population Apoptotic (%),[1],100% and 61%
same,Population Healthy Nuclei (%),[1],66% and 76%
same,Population Hoechst High Intensity Objects (%),[1],0%
same,Population Membrane Permeable-Phenotype (%),[1],7% and 1%
same,Population Normal (%),[1],100%
same,Population Pyknosed Nuclei (%),[1],4% and 14%
same,Population Tubulin-Different-Phenotype (%),[1],92% and 81%
same,Population Apoptotic (%),[8],100% and 89%
same,Population Fragmented Nuclei (%),[8],46% and 22%
same,Population Healthy Nuclei (%),[8],41% and 54%
same,Population Hoechst High Intensity Objects (%),[8],0%
same,Population Membrane Permeable-Phenotype (%),[8],76% and 33%
same,Population Mitochondria Different-Phenotype (%),[8],70% and 40%
same,Population Mitotic Cells (%),[8],0% and 10%
same,Population Normal (%),[8],100%
same,Population Pyknosed Nuclei (%),[8],12% and 23%
same,Population Tubulin-Different-Phenotype (%),[8],88% and 47%
same,Population Apoptotic (%),[3],66% and 94%
same,Population Healthy Nuclei (%),[3],32% and 73%
same,Population Hoechst High Intensity Objects (%),[3],0%
same,Population Normal (%),[3],100%
same,Population Pyknosed Nuclei (%),[3],12% and 8%
same,Population Tubulin-Different-Phenotype (%),[3],87% and 85%
same,Population Apoptotic (%),[9],75% and 95%
same,Population Fragmented Nuclei (%),[9],57% and 39%
same,Population Healthy Nuclei (%),[9],34% and 30%
same,Population Hoechst High Intensity Objects (%),[9],0%
same,Population Membrane Permeable-Phenotype (%),[9],82% and 72%
same,Population Mitochondria Different-Phenotype (%),[9],70%
same,Population Normal (%),[9],100%
same,Population Tubulin-Different-Phenotype (%),[9],76% and 82%
same,Population Apoptotic (%),[5],100% and 84%
same,Population Fragmented Nuclei (%),[5],61% and 25%
same,Population Hoechst High Intensity Objects (%),[5],0%
same,Population Mitotic Cells (%),[5],0% and 15%
same,Population Normal (%),[5],100%
same,Population Pyknosed Nuclei (%),[5],17% and 12%
same,Population Tubulin-Different-Phenotype (%),[5],100% and 93%
